Results gathered from unrelated publications.
Cell line: HCT-116
Observed: cell growth or viability

Compound | technique | time | IC50
CNC(=O)c1cc(Oc2ccc(NC(=O)Nc3ccc(Cl)c(C(F)(F)F)c3)cc2)ccn1 | MTT | 72 h | 2.25 µM
c1ccc(C[n+]2cn(COC3CCCCC3)c3ccccc32)cc1 | MTT | 72 h | 44.2 µM
O=c1c(O)c(-c2ccc(O)cc2)oc2cc(O)cc(O)c12 | WST-1 | 48 h | 44.7 µM
CC1=C(O)C(=O)C=C2C1=CC=C1[C@@]2(C)CC[C@@]2(C)[C@@H]3C[C@](C)(C(=O)OCCCCCCO)CC[C@]3(C)CC[C@]12C | MTT | 48 h | 0.53 µM
COc1ccnc(COc2ccc(NC(=O)Nc3cc(F)cc(F)c3)cc2)c1OC | MTT | 72 h | 25.7 µM
CC1=C(O)C(=O)C=C2C1=CC=C1[C@@]2(C)CC[C@@]2(C)[C@@H]3C[C@](C)(C(=O)OCCCCCCCO)CC[C@]3(C)CC[C@]12C | MTT | 48 h | 0.93 µM
Cc1cc(C)n(-c2nc(Nc3ccc(Br)cc3)nc(N3CCOCC3)n2)n1 | MTT | 72 h | 0.5 µM
COc1ccc(O)c(/C=N/c2nc(Oc3ccccc3)nn2-c2ccc(C(=O)O)cc2)c1 | MTT |  | 58.5 µM
CCn1c(-c2nnc(NC(=O)c3cc4c([nH]c5ccccc54)c(-c4ccc(C)cc4)n3)s2)cc2ccccc21 | MTT | 72 h | 15.1 µM
O=C(NC(=S)N1CCCCC1)c1ccc2ccccc2c1 |  | 48 h | 9.12 µM
COCCCOc1ccnc(COc2ccc(NC(=O)Nc3cc(F)cc(F)c3)cc2)c1C | MTT | 72 h | 56.6 µM
CC[C@H](C)C(=O)O[C@H]1C[C@@H](C)C=C2C=C[C@H](C)[C@H](CC[C@@H]3C[C@@H](O)CC(=O)O3)[C@H]21 | SRB | 72 h | 6.79 µg/mL
Cc1ccc(O)c(/C=N/c2nc(Oc3ccccc3)nn2-c2ccc(C(=O)O)cc2)c1 | MTT |  | 74 µM
O=C(/N=C1\S/C(=C\c2ccc(Cl)cc2)C(=O)N1C1CCCCC1)c1ccc2ccccc2c1 |  | 48 h | 9.28 µM
O=C(Nc1nnc(-c2cc3ccccc3[nH]2)s1)c1cc2c([nH]c3ccccc32)c(-c2ccc(F)cc2)n1 | MTT | 72 h | 6.22 µM
COc1ccc2oc(=O)cc(CSC(C)=O)c2c1 | MTT | 36 h | > 20 µM
COc1cc(CNC(=O)CCCC/C=C/C(C)C)ccc1OCc1cn(-c2ccc(C(F)(F)F)cc2)nn1 | SRB |  | 8.9 µM
O=C(NC(=S)NCCNC(=S)NC(=O)c1ccc2ccccc2c1)c1ccc2ccccc2c1 |  | 48 h | 1.31 µM
O=C(/C=C/c1ccc(O)c(O)c1)O[C@@H]1C[C@](O)(C(=O)O)C[C@@H](O)[C@H]1O | WST-1 | 48 h | 27.9 µM
COc1cc([C@@H]2c3cc4c(cc3[C@@H](O[C@@H]3O[C@@H]5CO[C@@H](C)O[C@H]5[C@H](O)[C@H]3O)[C@H]3COC(=O)[C@H]23)OCO4)cc(OC)c1O | MTS | 24 h | 29.6 µM
CC1=C(O)C(=O)C=C2C1=CC=C1[C@@]2(C)CC[C@@]2(C)[C@@H]3C[C@](C)(C(=O)OCCCOc4ccccc4)CC[C@]3(C)CC[C@]12C | MTT | 48 h | 1.34 µM
O=C(/N=c1\scc(-c2ccccc2)n1C1CCCCC1)c1ccc2ccccc2c1 |  | 48 h | 19.2 µM
Cc1c(OCC(F)(F)F)ccnc1COc1ccc(NC(=O)Nc2ccc(F)cc2)cc1 | MTT | 72 h | 6.35 µM
CC(=O)O[C@H]1C(=O)[C@@]2(C)[C@H]([C@H](OC(=O)c3ccccc3)[C@]3(O)C[C@H](OC(=O)[C@H](O)[C@@H](NC(=O)c4ccccc4)c4ccccc4)C(C)=C1C3(C)C)[C@]1(OC(C)=O)CO[C@@H]1C[C@@H]2O | fluorescence | 72 h | 0.0019 µM

Compound | technique | time | IC50
O=C(Nc1nnc(-c2cc3ccccc3[nH]2)s1)c1cc2c([nH]c3ccccc32)c(-c2ccc(Cl)cc2)n1 | MTT | 72 h | 5.98 µM
O=C(NC(=S)Nc1ccccc1)c1ccc2ccccc2c1 |  | 48 h | 5.77 µM
CSc1nc(N)n(-c2ccc(C(=O)O)cc2)n1 | MTT |  | 61 µM
COC(=O)c1cc2ccc(O)cc2oc1=O | MTT | 36 h | > 20 µM
NC(=O)NOCCCC[P+](c1ccccc1)(c1ccccc1)c1ccccc1 | imaging |  | > 600 µM
COc1c(C)cnc(COc2ccc(NC(=O)Nc3cccc(C(F)(F)F)c3)cc2)c1C | MTT | 72 h | 12.5 µM
C=CC(=O)Nc1cccc(Nc2nc(Nc3ccc(OCCOC)cc3)ncc2F)c1 |  |  | 6.79 µM
CC(=O)Oc1ccc2oc(=O)cc(CSC(C)=O)c2c1 | MTT | 36 h | > 20 µM
CSc1nc(/N=C/c2cc(Br)ccc2O)n(-c2ccc(C(=O)O)cc2)n1 | MTT |  | 59.4 µM
COc1cc(CNC(=O)CCCC/C=C/C(C)C)ccc1OCc1cn(-c2ccc(C#N)cc2)nn1 | SRB |  | 10.5 µM
NC(=O)NOCCCCCCCCCCCC[P+](c1ccccc1)(c1ccccc1)c1ccccc1 | imaging |  | 1.8 µM
COc1cc([C@@H]2c3cc4c(cc3[C@@H](O[C@@H]3O[C@@H]5CO[C@@H](C)O[C@H]5[C@H](O)[C@H]3O)[C@H]3COC(=O)[C@H]23)OCO4)cc(OC)c1O | MTS | 72 h | 18.3 µM
COc1cccc2c3c(c[n+](C)c12)sc1cccc(F)c13 | MTT | 72 h | 6.8 µM
CSc1nc(NC(=S)NCCc2ccccc2)n(-c2ccc(C(=O)O)cc2)n1 | MTT |  | 45.8 µM
CC(=O)SCc1cc(=O)oc2cc(O)ccc12 | MTT | 36 h | > 20 µM
COCCCOc1ccnc(COc2ccc(NC(=O)Nc3ccc(Cl)cc3)cc2)c1C | MTT | 72 h | 9.5 µM
Cn1c(-c2nnc(NC(=O)c3cc4c([nH]c5ccccc54)c(-c4ccc(F)cc4)n3)s2)cc2ccccc21 | MTT | 72 h | 14.3 µM
COc1c(C)cnc(COc2ccc(NC(=O)Nc3ccc(F)cc3)cc2)c1C | MTT | 72 h | 12.7 µM
CCOC(=O)/C=C1\S/C(=N\C(=O)c2ccc3ccccc3c2)N(C2CCCCC2)C1=O |  | 48 h | 11.4 µM
COc1ccnc(COc2ccc(NC(=O)Nc3ccc(Cl)cc3)cc2)c1OC | MTT | 72 h | 12.8 µM
CC(=O)SCc1cc(=O)oc2ccc(O)cc12 | MTT | 36 h | > 20 µM
O=c1[nH]cc(F)c(=O)[nH]1 | WST-1 | 48 h | 9.5 µM
CC1=C(O)C(=O)C=C2C1=CC=C1[C@@]2(C)CC[C@@]2(C)[C@@H]3C[C@](C)(C(=O)OCCO)CC[C@]3(C)CC[C@]12C | MTT | 48 h | 0.47 µM
